EBNA-1 inh: EBNA-1 DNA-binding inhibitors, primary screen, biochemical, fluorescence polarization; 0.34% of 300,000 active; inhibition, % at 14.8 µM; in the data active = inhibition above about 28%
NS3 helicase inh: inhibitors of HCV NS3 helicase, primary screen, biochemical, Cy5 molecular beacon fluorescence | inhibition, % at 10.9 µM | 0.56% of 290,000 active | NS3 helicase DNA unwinding;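 active = inhibition above the mean of all tested compounds plus 3 SD, set per campaign, cut at about 35% in these data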
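Assay system – hepatitis C virus NS3 helicase domain fragment enzyme · Buffer or medium – MOPS pH 6.5, MgCl2, DTT, Tween20, BSA · Reagent – Cy5/quencher beacon DNA duplex and ATP to start · Compound – single 10.9 µM dose · Timing – 1 h at 25 °C · Technique – Cy5 beacon fluorescence read at start and 1 h · Measure – % inhibition of unwinding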
HCV core dimer: inhibitors of HCV core protein dimerization, primary screen, biochemical, TR-FRET, high-throughput; TR-FRET GST/Flag-core106 dimerization, 1536-well; inhibition, % at 5 µM; 0.33% of 300,000 active; AID 1899, 2009;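 active = inhibition above the mean of all tested compounds plus 3 SD, set per screening campaign, cut at about 45% in these data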
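System: GST/Flag-tagged HCV core106 proteins. Incubation: compound-protein-antibody incubation 4 h at 22.5 °C. Technique: HTRF with 340 nm excitation, 617/671 nm emission. Medium: KF-containing HEPES buffer, pH 7.45, DTT, CHAPS, BSA. Read-out: inhibition (%) from 671 over 617 nm ratio. Also added: Eu(K)-anti-GST 90 ng/mL plus XL665-anti-Flag 1 µg/mL.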
PP1 counter: PP1-alpha phosphatase inhibitors, primary screen, counter-screen for PP5 inhibitor project, biochemical, fluorescence, OMFP substrate, single point | Serine/threonine-protein phosphatase PP1-alpha catalytic subunit (Homo sapiens), P62136 | purified PP1alpha | 0.9% of 320,000 active | inhibition, % at 6.7 µM;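 active = inhibition above the mean inhibition of all tested compounds plus 3 SD, computed separately for each screening campaign, cut at about 15% in these data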
ZTA counter: ZTA (EBV) inhibition in EBNA-1 counter-screen; P03206; ZTA-DNA binding, fluorescence polarization; inhibition, % at 11 µM; 0.15% of 320,000 active; in the data active = inhibition above about 33%
Target sequence (P03206 whole entry, looked up): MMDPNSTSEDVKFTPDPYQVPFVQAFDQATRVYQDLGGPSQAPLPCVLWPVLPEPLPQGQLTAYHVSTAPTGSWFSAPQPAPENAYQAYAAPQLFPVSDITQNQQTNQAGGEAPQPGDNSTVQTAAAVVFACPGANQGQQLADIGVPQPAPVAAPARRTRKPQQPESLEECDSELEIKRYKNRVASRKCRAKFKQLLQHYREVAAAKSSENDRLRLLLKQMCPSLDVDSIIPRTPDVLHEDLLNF
A number is an active result; 0 = inactive; - = not tested or not shown. The list is not random: actives were taken first. Their share in the collection is about 1.9%.

SMILES	EBNA-1 inh	NS3 helicase inh	HCV core dimer	PP1 counter	ZTA counter
c1ccc(-c2n[nH]c(-c3ccccn3)n2)cc1	0	0	0	0	0
CC1(C)S[C@@H]2[C@H](NC(=O)COc3ccccc3)C(=O)N2C1C(=O)OCc1cc2ccccc2n1S(=O)(=O)c1ccccc1 (stereo not given in full)	0	0	66	25	0
CC1(C)C(=O)Nc2ccccc2N1C(=O)CSc1nc(-c2ccccc2)cs1	0	0	46	0	0
COC(=O)Cc1cc(=O)[nH]c(/N=C(\N)Nc2ccc(C)cc2C)n1	0	0	0	0	0
COC(=O)c1c(NC(=O)CN2C(=O)NC3(CCc4ccccc4C3)C2=O)sc2c1CCCCC2 (stereo not given)	0	0	0	15	0
Cc1ccc(NC(=O)c2cc(-c3ccc(C)o3)nc3ccccc23)cc1	0	0	0	0	0
Cn1c(SCC(=O)Nc2ccccc2)nc2ccccc2c1=O	-	0	-	-	-
CC(=O)Nc1ccc(NC(=O)CSc2n[nH]c(-c3cccs3)n2)cc1	0	-	0	0	0
O=C1c2cccnc2C(Nc2ccccc2Br)N1Cc1ccco1 (stereo not given)	0	0	0	0	0
O=C(NCC(c1ccc(F)cc1)N1CCOCC1)c1nn(-c2ccccc2)c(=O)c2ccccc12 (stereo not given)	-	-	-	0	0
CCOc1ccccc1NC(=O)CCn1cccc1	0	0	0	0	0
Cc1ccc(CNC(=O)c2ccc(NS(=O)(=O)c3cccs3)cc2)cc1	0	0	0	0	0
CCOc1ccc(N=Nc2ccc(O)c3ncccc23)cc1	-	0	-	-	-
Cc1ccc(N(Cc2cc3ccc(C)cc3[nH]c2=O)S(C)(=O)=O)c(C)c1	0	0	0	0	0
Sc1nnc(-c2ccc(Cl)cc2)n1Cc1ccccc1	-	-	-	15	0
Cc1ccc(-n2c(C)cc(C3=NNC(=NC4CC4)SC3)c2C)cc1C	0	0	0	16	0
CCn1c(=O)c(C(=O)CN2CCc3ccccc32)c(N)n(Cc2ccccc2)c1=O	0	0	51	0	0
O=C(O)c1ccc2c(c1)C1C=CCC1C(c1ccncc1)N2 (stereo not given)	0	0	0	0	0
CCCCn1c(O)c(/C=C/C=C/C=Nc2ccccc2)sc1=S	0	0	62.8	0	0
CCCCc1ccc(-n2nnnc2SCC(=O)Nc2cc(OC)c([N+](=O)[O-])cc2C)cc1	0	0	0	0	0
Cc1ccc2oc(-c3cccc(NC(=O)/C=C/c4cccc([N+](=O)[O-])c4)c3C)nc2c1	28	0	0	0	0
O=C(Cc1ccc(S(=O)(=O)N2CCOCC2)s1)Nc1nc2c(s1)CCCC2	0	0	84	0	0
CC1CCCCC12NC(=O)N(CC(=O)Nc1sc3c(c1C(N)=O)CCC3)C2=O (stereo not given)	0	0	69	0	0
COc1ccc(C2NC(=S)NC3=C2CCCC3=C2SCCS2)cc1 (stereo not given)	0	0	48	0	0
CCCCn1c(-c2cccc3ccccc23)nc2cc3[nH]c(=O)c(C(C)C)nc3cc21	0	0	0	16	0
SMILES	EBNA-1 inh	NS3 helicase inh	HCV core dimer	PP1 counter	ZTA counter
C/C(=N\NC(=O)c1nnn(-c2nonc2N)c1CN1CCOCC1)c1ccc(CC(C)C)cc1	0	0	0	0	0
COc1ccc(CN2c3cc(S(=O)(=O)N4CCOCC4)ccc3N3CCCC32)cc1 (stereo not given)	0	0	0	0	0
COc1ccc(-n2c(-c3ccccc3)nc(=S)c3c2CCCC3)cc1	0	0	77	0	0
CC1(C)S[C@@H]2[C@H](NC(=O)COc3ccccc3)C(=O)N2C1C(=O)OCC1CCCCC1 (stereo not given in full)	0	-	0	0	0
CC(=O)Nc1ccc(NC(=O)Cc2ccc(S(=O)(=O)N3CCCCC3)s2)cc1	0	0	60	0	0
Cc1ccc(NC(=O)OCc2cccs2)cc1	0	0	0	0	0
CCN(CC)/C(=N\S(=O)(=O)c1ccc(F)cc1)c1ccccc1	0	0	0	0	0
O=C(CN1c2ccccc2Sc2ccccc21)NNC(=S)Nc1ccc(Cl)cc1Cl	0	0	0	20	0

Screening data (PubChem)
